Assay results as given in ChEMBL document CHEMBL2177098, “Synthesis and evaluation of novel ¹⁸F labeled 2-pyridinylbenzoxazole and 2-pyridinylbenzothiazole derivatives as ligands for positron emission tomography (PET) imaging of β-amyloid plaques” (J Med Chem, 2012).

Legend:
[1] = system: Stomach; assay: Drug uptake in ICR mouse stomach assessed per organ at 370 kBq/100 ul, iv at 2 mins by gamma-counting analysis; type: ADME, organism-based; details: in vivo
Outline: (§1)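 Male ICR mice (5 weeks, about 20 g) got 18F tracer in saline (370 KBq per 100 μL) via tail vein; n = 5 per time point, killed at 2, 10, 30, 60 min. Organs removed and γ-counted against diluted injectate; expressed as % injected dose per organ.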

[2] = system: Brain; assay: Drug uptake in ICR mouse brain at 370 kBq/100 ul, iv at 60 mins by gamma-counting analysis; type: ADME, organism-based; details: in vivo, 1 h
Outline: (§2)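 Male ICR mice (5 weeks, about 20 g) got 18F tracer in saline (370 KBq per 100 μL) via tail vein; n = 5 per time point, killed at 2, 10, 30, 60 min. Organs weighed and γ-counted; percent dose per gram wet tissue from comparison with diluted injectate aliquots.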

[3] = system: Intestine; assay: Drug uptake in ICR mouse intestine assessed per organ at 370 kBq/100 ul, iv at 30 mins by gamma-counting analysis; type: ADME, organism-based; details: in vivo, 0.5 h; outline: as §1
[4] = system: Brain; assay: Drug uptake in healthy human brain at 370 KBq/100 ul after 1 hr by autoradiographic analysis; type: ADME, tissue-based; details: in vitro
[5] = Chemical stability of the compound in saline solution after 6 hrs; type: physicochemical; details: buffer
Outline: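 Tracer kept in saline solution at room temperature, and stability followed during storage for up to 6 h.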

[6] = system: Blood; assay: Drug uptake in ICR mouse blood at 370 kBq/100 ul, iv at 60 mins by gamma-counting analysis; type: ADME, organism-based; details: in vivo, 1 h; outline: as §2
[7] = system: Lung; assay: Drug uptake in ICR mouse lung at 370 kBq/100 ul, iv at 60 mins by gamma-counting analysis; type: ADME, organism-based; details: in vivo, 1 h; outline: as §2
[8] = system: Stomach; assay: Drug uptake in ICR mouse stomach assessed per organ at 370 kBq/100 ul, iv at 10 mins by gamma-counting analysis; type: ADME, organism-based; details: in vivo; outline: as §1
[9] = system: Spleen; assay: Drug uptake in ICR mouse spleen at 370 kBq/100 ul, iv at 60 mins by gamma-counting analysis; type: ADME, organism-based; details: in vivo, 1 h; outline: as §2
[10] = system: Bone; assay: Drug uptake in ICR mouse bone at 370 kBq/100 ul, iv at 60 mins by gamma-counting analysis; type: ADME, organism-based, Bone element; details: in vivo, 1 h; outline: as §2
[11] = system: Brain; assay: Ratio of drug uptake in brain at 2 mins to drug uptake in brain at 60 mins in ICR mouse at 370 KBq/100 ul, iv; type: ADME, organism-based; details: in vivo
Outline: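 Normal male ICR mice (5 weeks, about 20 g) received the ¹⁸F tracer in saline (370 KBq per 100 μL) by tail-vein injection. Groups of n = 5 were killed at 2, 10, 30 and 60 min. Organs were removed, weighed and γ-counted against diluted aliquots of the injectate, giving % dose per gram. Stomach and intestine were expressed per organ. The brain ratio is 2 min/60 min uptake. Values are mean ± SD.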

[12] = system: Lung; assay: Drug uptake in ICR mouse lung at 370 kBq/100 ul, iv at 2 mins by gamma-counting analysis; type: ADME, organism-based; details: in vivo; outline: as §2
[13] = system: Brain; assay: Drug uptake in wild type C57BL6 mouse brain at 370 KBq/100 ul after 1 hr by autoradiographic analysis; type: ADME, tissue-based; details: in vitro
Outline: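 Paraffin brain sections from 12-month-old male control C57BL6 mice were deparaffinized through xylene and graded ethanol, then held in PBS (0.2 M, pH 7.4) for 30 min. They were incubated with the ¹⁸F tracer (370 KBq per 100 μL) for 1 h at room temperature. Sections were washed in 40% EtOH, rinsed with water for 1 min, dried, and exposed to a phosphor plate for 2 h. The same sections were then stained with thioflavin S.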

Drug uptake [1]: 3.24 %ID
Drug uptake [2]: 1.55 % ID/g
Drug uptake [3]: 33.66 %ID
Drug uptake [4]: Not Active
Stability [5]: Stable
Drug uptake [6]: 3.2 % ID/g
Drug uptake [7]: 2.57 % ID/g
Drug uptake [8]: 5.59 %ID
Drug uptake [9]: 1.64 % ID/g
Drug uptake [10]: 2.37 % ID/g
Ratio [11]: 4.66
Drug uptake [12]: 4.14 % ID/g
Drug uptake [13]: Not Active
SMILES: CNc1ccc(-c2nc3cc(OCC[18F])ccc3o2)cn1
